Assay results from different studies.
Medium: Caco-2

| SMILES | setting | quantity | result |
| --- | --- | --- | --- |
| COCCc1ccc(OCC(O)CNC(C)C)cc1 (stereo not shown) |  | Papp | 15 ×10⁻⁶ cm/s |
| CNC(=C[N+](=O)[O-])NCCSCc1ccc(CN(C)C)o1 |  | Papp B→A | 2 ×10⁻⁶ cm/s |
| CO[C@@H](C[C@H]1C(C)=CC[C@@H]2[C@]3(C)C[C@H](O[C@@H]4O[C@@H](C)[C@H](OC(=O)c5cccc(O)c5)[C@@H](O[C@@H]5O[C@H](CO)[C@@H](O)[C@H](O)[C@H]5NC(C)=O)[C@H]4O)[C@@H](O)C(C)(C)[C@H]3CC[C@]21C)[C@H](N)C(=O)O.O=C(O)C(F)(F)F | 5 µM, 1 h | Papp B→A | 0.05 ×10⁻⁶ cm/s |
| Nc1cc(N2CCCCC2)nc(N)[n+]1[O-] | 10 µM, 2 h, pH 7.4 | Papp B→A | 7.19 ×10⁻⁶ cm/s |
| CC[C@H](C)C(=O)N1CCC(NC(=O)Nc2ccc(OC(F)(F)F)c(F)c2)CC1 | 10 µM, 1 h, pH 7.4 | Papp B→A | 16.4 ×10⁻⁶ cm/s |
| COc1cccc2c(-c3ccccc3)cc(-c3ccc(-c4ccc(C(=O)O)cc4)[nH]3)nc12 |  | Papp B→A | 7.44 ×10⁻⁶ cm/s |
| C[C@@H]1O[C@@H](OC[C@H]2O[C@@H](Oc3c(-c4ccc(O)c(O)c4)oc4cc(O)cc(O)c4c3=O)[C@H](O)[C@@H](O)[C@@H]2O)[C@H](O)[C@H](O)[C@H]1O | 1 mg/mL, pH 7.4 | Papp | 24.5 ×10⁻⁶ cm/s |
| CC1=C2C(=O)O[C@@H](c3ccoc3)[C@]2(C)CCC1 | 1 mg/mL, 4 h, pH 7.4 | Papp | > 10 ×10⁻⁶ cm/s |
| CC(C)NCC(O)COc1cccc2ccccc12 (stereo not shown) |  | Papp | 20 ×10⁻⁶ cm/s |
| CCn1c(=O)c2c(nc(S)n2C)n(C)c1=O | 10 µM, 2 h | Papp B→A | 7 ×10⁻⁶ cm/s |
| O=c1c(O)c(-c2ccc(O)c(O)c2)oc2cc(O)cc(O)c12 | 1 mg/mL, pH 7.4 | Papp | 1.7 ×10⁻⁶ cm/s |
| C[C@H]1O[C@@H](O[C@H]2[C@@H](O)C[C@H](O[C@H]3[C@@H](O)C[C@H](O[C@H]4CC[C@@]5(C)[C@H](CC[C@@H]6[C@@H]5C[C@@H](O)[C@]5(C)[C@@H](C7=CC(=O)OC7)CC[C@]65O)C4)O[C@@H]3C)O[C@@H]2C)C[C@H](O)[C@@H]1O | 10 µM, 2 h, pH 7.4 | Papp B→A | 9.63 ×10⁻⁶ cm/s |
| CC(C)NCC(O)COc1cccc2ccccc12 (stereo not shown) | 10 µM, 2 h, pH 7.4 | Papp B→A | 9.99 ×10⁻⁶ cm/s |
| CCC(=O)N[C@H]1Cc2cccc(C(=O)O)c2OB1O | 5 µM, 2 h, pH 7.4 | Papp B→A | 0.15 ×10⁻⁶ cm/s |
| Cn1c(S)nc2c1c(=O)n(Cc1ccccc1)c(=O)n2C | 10 µM, 2 h | Papp B→A | 30.5 ×10⁻⁶ cm/s |
| Cc1ncsc1-c1ccc(CNC(=O)[C@@H]2C[C@@H](O)CN2C(=O)[C@@H](NC(=O)C2(F)CC2)C(C)(C)C)c(OCCOc2ccc(CN3CCN(c4cc(-c5ccccc5O)nnc4N)CC3)cc2)c1 | 2 h, pH 7.2 | Papp B→A | 3.8 ×10⁻⁶ cm/s |
